According to ChEMBL document CHEMBL4364306, “Structure-activity relationships of thiazole and benzothiazole derivatives as selective cannabinoid CB2 agonists with in vivo anti-inflammatory properties” (Eur J Med Chem, 2019):
Activity calls are given as the source filed them. The calls are words filed in the database; no cut-off is given here.

Experiments:
Homo sapiens = species: Homo sapiens; experiment: Selectivity index, ratio of Ki for recombinant human CB1R expressed in HEK293 cell membranes to Ki for recombinant human CB2R expressed in HEK293 cell membranes; type: cell-based
Cannabinoid receptor 2 [1] = molecular target: T1, Cannabinoid receptor 2 (Homo sapiens, UniProt P34972); experiment: Agonist activity at N-terminal Flag epitope tagged CB2 (unknown origin) expressed in HTLA cells assessed as increase of beta-arrestin recruitment by Tango assay; type: cell-based
T1 sequence (P34972 whole entry): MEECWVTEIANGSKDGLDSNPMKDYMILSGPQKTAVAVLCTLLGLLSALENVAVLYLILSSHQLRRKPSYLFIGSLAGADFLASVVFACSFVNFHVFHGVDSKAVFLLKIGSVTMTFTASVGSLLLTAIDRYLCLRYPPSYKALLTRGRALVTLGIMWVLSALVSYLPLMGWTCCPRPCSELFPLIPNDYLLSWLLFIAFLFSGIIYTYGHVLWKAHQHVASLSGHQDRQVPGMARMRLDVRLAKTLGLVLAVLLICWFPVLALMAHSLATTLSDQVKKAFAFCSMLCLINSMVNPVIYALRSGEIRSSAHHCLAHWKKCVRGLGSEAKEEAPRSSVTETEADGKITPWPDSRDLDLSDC
Procedure, shortened: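 β-arrestin Tango assay: HTLA cells transfected overnight with GPCR tango constructs, plated at 15,000 cells/well in DMEM with 1% dFBS, recovered ≥6 h. Drugs in Tango buffer (20 mM HEPES, 1x HBSS, pH 7.40) added overnight, full concentration-response (maximum 30 µM). BrightGlo reagent, 20 min room temperature in dark, luminescence read.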

Cannabinoid receptor 2 [2] = molecular target: T1, Cannabinoid receptor 2; experiment: Antagonist activity at N-terminal Flag epitope tagged CB2 (unknown origin) expressed in HTLA cells assessed as decrease in CP55940-induced beta-arrestin recruitment pretreated with non-selective cannabinoid receptor agonist CP55940 for 30 mins and measured after 20 mins by Tango assay; type: cell-based
Cannabinoid receptor 1 [3] = molecular target: T2, Cannabinoid receptor 1 (Homo sapiens, UniProt P21554); experiment: Agonist activity at N-terminal Flag epitope tagged CB1 (unknown origin) expressed in HTLA cells assessed as increase of beta-arrestin recruitment by Tango assay; type: cell-based
T2 sequence (P21554 whole entry): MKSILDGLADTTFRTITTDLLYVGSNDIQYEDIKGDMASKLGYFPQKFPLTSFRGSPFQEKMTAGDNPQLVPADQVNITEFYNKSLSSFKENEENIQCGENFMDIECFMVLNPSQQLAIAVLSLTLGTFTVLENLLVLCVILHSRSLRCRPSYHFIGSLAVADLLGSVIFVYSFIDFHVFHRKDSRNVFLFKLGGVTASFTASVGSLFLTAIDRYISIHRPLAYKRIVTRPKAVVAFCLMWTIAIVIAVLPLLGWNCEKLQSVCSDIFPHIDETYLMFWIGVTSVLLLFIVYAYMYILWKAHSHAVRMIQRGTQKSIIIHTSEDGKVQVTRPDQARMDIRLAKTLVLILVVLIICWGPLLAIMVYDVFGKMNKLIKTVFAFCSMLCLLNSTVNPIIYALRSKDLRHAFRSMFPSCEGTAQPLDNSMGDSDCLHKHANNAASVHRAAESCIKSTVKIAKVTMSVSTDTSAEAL
Procedure, shortened: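 HTLA cells transfected overnight with GPCR Tango constructs, plated at 15,000 cells/well in DMEM with 1% dFBS and allowed to recover at least 6 h. Compounds in Tango buffer (20 mM HEPES, 1x HBSS, pH 7.40) added overnight, full concentration-response up to 30 µM against CP-55,940 as reference agonist. BrightGlo reagent added for 20 min at room temperature in the dark, then luminescence read.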

Cannabinoid receptor 1 [4] = molecular target: T2, Cannabinoid receptor 1; experiment: Antagonist activity at N-terminal Flag epitope tagged CB1 (unknown origin) expressed in HTLA cells assessed as decrease in CP55940-induced beta-arrestin recruitment pretreated with non-selective cannabinoid receptor agonist CP55940 for 30 mins and measured after 20 mins by Tango assay; type: cell-based
Cannabinoid receptor 1 [5] = molecular target: T2, Cannabinoid receptor 1; experiment: Displacement of [3H]CP55940 from recombinant human CB1R expressed in HEK293 cell membranes at 10 uM incubated for 90 mins relative to control
Cannabinoid receptor 2 [6] = molecular target: T1, Cannabinoid receptor 2; experiment: Displacement of [3H]CP55940 from recombinant human CB2R expressed in HEK293 cell membranes at 10 uM incubated for 90 mins relative to control
Cannabinoid receptor 2 [7] = molecular target: T1, Cannabinoid receptor 2; experiment: Agonist activity at recombinant human CB2R expressed in CHOK1 cells assessed as inhibition of NKH477-stimulated intracellular cAMP levels after 30 mins by chemiluminescent detection based cAMP Hunter assay; type: functional, cell-based
Procedure, shortened: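 CHO-K1 cells overexpressing human CB2R, plated 30,000 cells/well, overnight 37 °C, 5% CO2. Compound dose-responses incubated 30 min at 37 °C with NKH-477 (25 µM) to stimulate adenylate cyclase. Enzyme fragment complementation chemiluminescence read. Normalised to NKH-477 alone as 100%; mean ± SEM of three independent experiments in triplicate.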

SMILES | Ratio Ki (Homo sapiens) | EC50 (Cannabinoid receptor 2 [1]) | EC50 (Cannabinoid receptor 2 [2]) | EC50 (Cannabinoid receptor 1 [3]) | EC50 (Cannabinoid receptor 1 [4]) | Activity (Cannabinoid receptor 1 [5]) | Activity (Cannabinoid receptor 2 [6]) | EC50 (Cannabinoid receptor 2 [7])
O=C(NCc1ccccc1Cl)c1nc2ccccc2s1 | > 9 | 3.31 µM | > 30 µM | > 30 µM | > 30 µM | Active | Active | –
O=C(NCc1ccccc1)c1nc2ccccc2s1 | – | > 30 µM | > 30 µM | > 30 µM | > 30 µM | Active | Active | –
O=C(NC12CC3CC(CC(C3)C1)C2)c1nc2ccccc2s1 | > 121 | > 30 µM | > 30 µM | > 30 µM | > 30 µM | Active | Active | –
O=C(NCC1CCCCC1)c1nc2ccccc2s1 | > 7 | > 30 µM | > 30 µM | > 30 µM | > 30 µM | Active | Active | –
Cc1nc(-c2ccccc2)sc1C(=O)NC1CCCCC1 | – | > 30 µM | > 30 µM | > 30 µM | > 30 µM | Active | Active | –
O=C(Nc1nc2ccccc2s1)c1ccc(C(F)(F)F)cc1 | – | > 30 µM | > 30 µM | > 30 µM | > 30 µM | Active | Active | –
Cc1nc(C)c(C(=O)NC2CCCc3ccccc32)s1 (stereo not drawn) | – | > 30 µM | 0.437 µM | > 30 µM | 1.17 µM | Active | Active | –
Cc1ccc(Cn2nc(C(=O)N[C@@H]3C(C)(C)[C@@H]4CC[C@@]3(C)C4)cc2-c2ccc(Cl)c(C)c2)cc1 | – | – | – | – | – | Active | – | –
Cc1nc(-c2ccccc2)sc1C(=O)NC1CC1 | – | > 30 µM | > 30 µM | > 30 µM | > 30 µM | Active | Active | –
O=C(Nc1nc2ccccc2s1)c1cccc(C(F)(F)F)c1 | – | > 30 µM | > 30 µM | > 30 µM | > 30 µM | Active | Active | –
Cc1nc(-c2ccccc2)sc1C(=O)N1CCOCC1 | > 3 | > 30 µM | > 30 µM | > 30 µM | > 30 µM | Active | Active | –
CCCCCn1/c(=N\C(=O)C23CC4CC(CC(C4)C2)C3)sc2ccccc21 | 120 | 0.0263 µM | > 30 µM | 1.62 µM | > 30 µM | Active | Active | 0.057 µM
CCCCCn1/c(=N/C(=O)c2cccc3ccccc23)sc2ccccc21 | 22.2 | 0.0129 µM | > 30 µM | 0.126 µM | > 30 µM | Active | Active | 0.068 µM
O=C(Nc1nc2ccccc2s1)C12CC3CC(CC(C3)C1)C2 | > 36 | > 30 µM | > 30 µM | > 30 µM | > 30 µM | Active | Active | –
CCCCCCNC(=O)c1sc(-c2ccccc2)nc1C | – | > 30 µM | > 30 µM | > 30 µM | > 30 µM | Active | Active | –
CCCCCn1/c(=N/C(=O)c2ccc(C(F)(F)F)cc2)sc2ccccc21 | 393 | 2.51 µM | > 30 µM | > 30 µM | > 30 µM | Active | Active | –

SMILES | Ratio Ki (Homo sapiens) | EC50 (Cannabinoid receptor 2 [1]) | EC50 (Cannabinoid receptor 2 [2]) | EC50 (Cannabinoid receptor 1 [3]) | EC50 (Cannabinoid receptor 1 [4]) | Activity (Cannabinoid receptor 1 [5]) | Activity (Cannabinoid receptor 2 [6]) | EC50 (Cannabinoid receptor 2 [7])
Cc1nc(C)c(C(=O)NCc2ccccc2)s1 | – | > 30 µM | > 30 µM | > 30 µM | > 30 µM | Active | Active | –
Cc1nc(-c2ccccc2)sc1C(=O)NCc1ccccc1F | – | > 30 µM | > 30 µM | > 30 µM | > 30 µM | Active | Active | –
Cc1nc(C)c(C(=O)NC23CC4CC(CC(C4)C2)C3)s1 | > 6 | > 30 µM | > 30 µM | > 30 µM | > 30 µM | Active | Active | –
Cc1nc(-c2ccccc2)sc1C(=O)NC1CCCC1 | – | > 30 µM | > 30 µM | > 30 µM | > 30 µM | Active | Active | –
Cc1nc(-c2ccccc2)sc1C(=O)NCC1CCCCC1 | – | > 30 µM | > 30 µM | > 30 µM | > 30 µM | Active | Active | –
O=C(Nc1nc2ccccc2s1)c1cccc2ccccc12 | > 7 | > 30 µM | > 30 µM | > 30 µM | > 30 µM | Active | Active | –
Cc1nc(-c2ccccc2)sc1C(=O)NCc1ccccc1 | – | > 30 µM | > 30 µM | > 30 µM | > 30 µM | Active | Active | –
O=C(Nc1cccc2ccccc12)c1nc2ccccc2s1 | – | > 30 µM | > 30 µM | > 30 µM | > 30 µM | Active | Active | –
Cc1nc(-c2ccccc2)sc1C(=O)NCc1ccccc1Cl | – | > 30 µM | > 30 µM | > 30 µM | > 30 µM | Active | Active | –
Cc1nc(-c2ccccc2)sc1C(=O)NC1CCCc2ccccc21 (stereo not drawn) | > 4 | > 30 µM | > 30 µM | > 30 µM | > 30 µM | Active | Active | –
Cc1nc(-c2ccccc2)sc1C(=O)NC12CC3CC(CC(C3)C1)C2 | > 22 | > 30 µM | > 30 µM | > 30 µM | > 30 µM | Active | Active | –
O=C(NC1CCCc2ccccc21)c1nc2ccccc2s1 (stereo not drawn) | 3 | > 30 µM | > 30 µM | > 30 µM | > 30 µM | Active | Active | –
O=C(Nc1ccc2ccccc2c1)c1nc2ccccc2s1 | – | > 30 µM | > 30 µM | > 30 µM | > 30 µM | Active | Active | –
Cc1nc(-c2ccccc2)sc1C(=O)NCc1ccc(F)cc1 | – | > 30 µM | > 30 µM | > 30 µM | > 30 µM | Active | Active | –
Cc1nc(C(C)(C)C)sc1C(=O)NC12CC3CC(CC(C3)C1)C2 | > 25 | 3.98 µM | > 30 µM | > 30 µM | > 30 µM | Active | Active | –
CCCCNC(=O)c1sc(-c2ccccc2)nc1C | – | > 30 µM | > 30 µM | > 30 µM | > 30 µM | Active | Active | –
